Measured values collected from several papers.
Protocols differ between the studies behind these lines.
Target: Calcium/calmodulin-dependent protein kinase kinase 2 (CAMKK2, Homo sapiens, UniProt Q96RR4)

COc1ncccc1-c1cnn2ccc(N3CCN(C(=O)OC(C)C)CC3)nc12  remaining binding (binding; competition with immobilised ligand; 1 µM): 88%
Cn1cc(-c2cccc(N3CCc4c(sc5c4CC(C)(C)C5)C3=O)c2CO)cc(Nc2ccncn2)c1=O  inhibition (enzyme activity; inhibitor; 1 µM): -7%
N#CC1(c2ccccn2)CCN(Cc2cc(C(=O)O)c(=O)n3ccccc23)CC1  remaining binding (cell-free assay; competition with immobilised ligand; 1 µM): 100%
O=c1[nH]c2ccccc2n1C1CCN(Cc2ccc(-c3[nH]c4cc5ncnc5cc4nc3-c3ccccc3)cc2)CC1  remaining signal (cell-free assay; 0.5 µM): 112%
Cc1nn(C)cc1-c1nc2c(N3CCN(Cc4ccc(Cl)cc4)CC3)c(Cl)cnc2[nH]1  remaining binding (binding; competition with immobilised ligand; 1 µM): 100%
CC(C)(C)c1cc(C=C(C#N)C#N)cc(Br)c1O  remaining activity (enzyme activity; inhibitor; 0.5 µM): 92.5%
Cn1cncc1[C@](O)(COc1ccc(C#N)cc1-c1ccc(OC(F)(F)F)cc1)c1ccc(C#N)cc1  remaining binding (cell-free assay; competition with immobilised ligand; 1 µM): 100%
Nc1ncc(-c2nc(N3CCOCC3)nc(N3CCOCC3)n2)c(C(F)F)n1  remaining binding (binding; competition with immobilised ligand; 10 µM): 65%
